# Screening results deposited in PubChem BioAssay by Sanford-Burnham Center for Chemical Genomics.
# UPR CHOP act = activators of apoptotic arm of unfolded protein response (CHOP). AID 449763. CHO-CHOP luciferase reporter, UPR activation, luminescence; percent of tunicamycin response over DMSO baseline. activation, % at 10 µM. 0.34% of 330,000 active;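 active = at 10 µM dose, activation of 40% or more, normalized to positive control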;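 note: 100% = tunicamycin at 10 µg/mL and 0% = DMSO alone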
#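 measured by = luciferase luminescence | assay system = CHO-CHOP cells, stable luciferase reporter of PERK-eIF2a-CHOP signalling | amount = 500 reporter cells seeded per well | timing = 6 h compound exposure at 37 °C after overnight seeding | controls = positive tunicamycin 10 µg/mL, negative DMSO alone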
# Mdm2-MdmX inh = inhibitors of human Mdm2/MdmX interaction. 3% of 330,000 active. SaOS-2 split-luciferase Mdm2/MdmX complementation, luminescence. inhibition, % at 8 µM. AID 485346. O15151+Q00987;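 active = inhibition of at least 50% at 8 µM in the primary screen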
# Apaf1 inhib = human Apaf-1 inhibition; reconstituted apoptosome caspase-3 activity, DEVD-Rh110 fluorescence; inhibition, % at 20 µM; 0.71% of 330,000 active; AID 489030; active = inhibition of at least 40% at 20 µM;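 note: plate controls were DMSO wells for no effect and DEVD-CHO caspase inhibitor wells for full effect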
#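 Assay system: Apoptosome proteins | Medium: pH 7.5 Hepes buffer with CHAPS, BSA, DTT | Also added: Cytochrome c and DEVD-Rh110 substrate | Times: 30 min plus 50 min, RT | Detection: Rhodamine 110 fluorescence at Ex 480/Em 540 nm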
# UPR XBP1 act = adaptive UPR (XBP1) activation; activation, % at 20 µM; CHO-XBP1 luciferase reporter, IRE1-XBP1 UPR activation, luminescence; percent of tunicamycin response, DMSO as zero; AID 463104; 0.33% of 330,000 active;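 active = versus positive control, 20 µM dose yields 30% or more activation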;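 note: 100% = tunicamycin at 10 µg/mL and 0% = DMSO only wells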
#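 assay system = CHO-XBP1 luciferase reporter cells | amount = 1000 cells/well | buffer or medium = F12 plus 10% FBS | compound dosing = single point, 20 µM final compound, 1% DMSO | incubation = 16-18 h cell attachment at 37 °C, then 6 h compound exposure | detection = Steady-Glo luminescence read | controls = tunicamycin 10 µg/mL and vehicle-only wells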
# UBC13 polyUb = blocks human UBC13 polyubiquitin chain formation | inhibition, % at 20 µM | TR-FRET | P61088 | 0.47% of 330,000 active; in the data active = inhibition above about 45%, passing the limit was not always enough
# Target sequence (P61088 whole entry, looked up): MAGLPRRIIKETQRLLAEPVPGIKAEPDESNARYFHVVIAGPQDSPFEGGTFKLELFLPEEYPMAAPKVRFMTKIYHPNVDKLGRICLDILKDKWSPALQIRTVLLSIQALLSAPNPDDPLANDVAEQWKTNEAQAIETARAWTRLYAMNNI
# Mdm2 MdmX conf = human Mdm2/MdmX binding inhibition, confirmed; shares compounds with Mdm2-MdmX inh; luminescent assay; inhibition, % at 8 µM; 55% of 10,000 active; in the data active = inhibition above about 40%
# Full FLuc ctr = inhibits full-length luciferase, flagging false Mdm2/MdmX hits. shares compounds with Mdm2-MdmX inh. SaOS-2 full-length luciferase counterscreen, luminescence. inhibition, % at 8 µM. 77% of 6,200 active. AID 504607;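 active = mean inhibition at 8 µM reaching about 37%, which flags the compound as non-specific, limit read from the data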;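 note: p53-null SaOS-2 cells with luciferase driven by a doxycycline-inducible promoter; compound on cells about two nights before reading with doxycycline added after day one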
# * = called active by the depositor; / = not tested or not shown. This is a sample that favours compounds with a hit; in the whole collection about 4.1% have one here.
SMILES,UPR CHOP act,Mdm2-MdmX inh,Apaf1 inhib,UPR XBP1 act,UBC13 polyUb,Mdm2 MdmX conf,Full FLuc ctr
OCC[C@@H]1C[C@H](O)[C@@H](O)[C@@]2(CCCCO2)O1,-2,10,1,-1,-8,/,/
O=[N+]([O-])c1ccc(N=Nc2ncc[nH]2)cc1,3,100*,15,-8,-80,59*,53*
[O-][n+]1ccccc1/C=C/c1ccccc1,1,-17,-10,1,-13,/,/
CC(C(=O)N1c2ccc(F)cc2CCC1C)N1C(=O)c2ccccc2C1=O (configuration not stated),0,14,4,-2,-2,/,/
Cc1cc(C)cc(NC(=O)Cn2nnc(C(=O)NCc3ccc4c(c3)OCO4)c2N)c1,3,55*,1,8,4,37,55*
Cc1cc(C)n(-c2nc(N(c3ccccc3)c3ccccc3)nc(-n3nc(C)cc3C)n2)n1,-7,100*,32,-5,31,100*,58*
O=C(c1ccc2ccccc2n1)N(CCO)Cc1ccccc1,-2,23,2,-1,-12,/,/
CC(C)(C)c1ccc(-c2noc(CNC(=O)c3ccco3)n2)cc1,2,-9,21,1,-5,/,/
Brc1csc(/C=N/Nc2nc3ccccc3s2)c1,7,-226,7,4,1,/,/
CC(=NCCc1c(C)[nH]c2ccc(OCc3ccccc3)cc12)C1=C(O)CC(c2ccccc2)CC1=O (configuration not stated),1,28,-3,-4,-12,/,/
Cc1ccc(C(C)C)c(OCCNCCc2ccccc2)c1,1,51*,27,0,22,26,/
COc1cc(C(=O)Nc2ccc(Cl)c([N+](=O)[O-])c2)cc(OC)c1OC,5,57*,4,1,-5,5,/
CN(N)c1ccc2c(C(F)(F)F)cc(C(F)(F)F)nc2n1,0,-13,-4,2,-13,/,/
COc1ccccc1C(=O)NCC(=O)N1CCN(S(=O)(=O)c2ccccc2C(F)(F)F)CC1,0,18,-1,-2,2,/,/
CCCCN(CCO)c1ncnc2sc(-c3ccccc3)cc12,0,16,22,-1,12,/,/
Cc1cccc2cc(C#N)c(N3CCN(C)CC3)nc12,-1,54*,-8,0,5,7,/
CN(C)CCCNS(=O)(=O)c1ccc(N2CCC(c3ccc(Cl)cc3)=N2)cc1,8,100*,73*,75*,55*,100*,2
Cc1cc(C)cc(N2CC(C(=O)OCC(=O)Nc3cc(C)on3)CC2=O)c1 (configuration not stated),1,-11,0,6,-1,/,/
NS(=O)(=O)c1cccc(NC(=O)c2cccc(-c3ccc(O)cc3)c2)c1,2,64*,4,0,0,30,/
COc1ccc(C(C)NCCC(c2ccc(OC(C)C)cc2)c2ccccc2OC)cc1 (configuration not stated),1,99*,21,-4,37,69*,56*
Cc1ccc(NC(=O)c2ccc(NCCCN3CCC(C)CC3)c([N+](=O)[O-])c2)cc1F,1,60*,-1,-1,-4,55*,47*
Cc1cc(Sc2nnc(N)s2)c2ccccc2n1,13,50*,-4,-8,44,36,15
CCOC(=O)N1CCC(NC(=O)c2ccc3c(c2)N=C(C)c2c(C)ccc(C)c2S3)CC1,1,68*,23,25,-8,64*,89*
COc1ccc(C#Cc2c(-c3ccsc3)oc3ccc(-c4cc(OC)c(OC)c(OC)c4)cc23)cc1,0,2,9,2,2,/,/
CCCCN(CCCC)S(=O)(=O)c1ccc(C(=O)Nc2nnc(COC)o2)cc1,5,59*,-2,0,0,22,/
SMILES,UPR CHOP act,Mdm2-MdmX inh,Apaf1 inhib,UPR XBP1 act,UBC13 polyUb,Mdm2 MdmX conf,Full FLuc ctr
CN1CC(c2ccccc2)C2(SC(=S)N(Cc3ccco3)C2=O)C12C(=O)Nc1ccccc12 (configuration not stated),2,76*,21,11,-2,54*,51*
CC(Cc1cccs1)NC(=O)Nc1ccc(Cl)c(Cl)c1 (configuration not stated),4,-14,13,-1,-3,/,/
CCOC(=O)c1cnc(Nc2nc3ccccc3o2)nc1C,-9,57*,-15,-6,-2,58*,44*
COc1ccc(-c2c3c(nc4sc5c(Cl)nc(C)nc5c24)CCC3)cc1,28,99*,5,4,4,-21,/
CC(=O)c1c(C)[nH]c(C(=O)OCc2csc(CC(=O)Nc3ccccc3C)n2)c1C,-1,51*,13,-5,11,18,/
Cc1cc(=O)[nH]c2c(C)cc(S(=O)(=O)N3CCCCC3)cc12,-1,70*,-8,0,5,54*,89*
Cc1cc(NCc2ccccn2)n2nc(C)c(-c3ccccc3)c2n1,15,31,-5,5,16,/,/
CC(=O)Nc1ccc(NC(=O)Cc2sc(-c3cccnc3)nc2-c2ccc(C)cc2)cc1,-1,30,-9,-3,-5,/,/
Cc1cccc(CSC(Nc2ccc(F)cc2)=C(C#N)C#N)c1,3,94*,2,0,0,89*,50*
Cc1nc(N)nc(N)c1CCCc1ccc(Cl)c(Cl)c1,0,68*,10,-1,29,57*,50*
CCN(Cc1ccccc1)c1ccc(/C=N/N=C(N)N)cc1,-2,98*,18,-2,43,100*,58*
O=S(=O)(c1cccc(NC(=S)N2CCN(c3cccc(Cl)c3)CC2)c1)C(F)F,-3,52*,37,0,1,15,/
COc1ccc(Br)cc1C(=O)Nc1ccc(NC(=O)c2ccco2)cc1,-1,14,16,1,4,/,/
COc1ccc(C(=O)Nc2ccc3oc(-c4cccnc4)nc3c2)cc1OC,-3,5,5,7,6,/,/
Cc1ccc(S(=O)(=O)NC(CC(C)C)C(=O)NCCCn2nc(C)cc2C)cc1 (configuration not stated),-1,13,1,-1,-16,/,/
CC(OC(=O)/C=C/c1ccccc1)C(=O)Nc1cccc(C#N)c1 (configuration not stated),0,56*,13,4,-1,58*,95*
O=C(ONC1=NCCCCC1)c1cccc([N+](=O)[O-])c1,1,56*,-1,3,-7,18,/
Cc1ccc(/C=N/NC(=O)c2c(-c3ccccc3)noc2C)c(O)c1,-2,65*,21,-1,-17,62*,31
